Measured values as given in ChEMBL document CHEMBL1944580, “Synthesis of novel sulfonamide-1,2,4-triazoles, 1,3,4-thiadiazoles and 1,3,4-oxadiazoles, as potential antibacterial and antifungal agents. Biological evaluation and conformational analysis studies” (2012).
Converted amounts (≈) assume the structure as drawn.

Experiments:
Trichoderma viride [1] = assay: Antifungal activity against Trichoderma viride IAM 5061 treated for 72 hrs followed by sub-cultivated for 5 days by serial dilution method; format: functional
How it was run: (§1)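 MFC obtained after the 72 h, 28 °C malt-broth microdilution (spore inoculum about 1.0 × 10^5 per well, compounds from 1 mg/ml DMSO). 2 µl was serially subcultured into 100 µl broth per well and incubated a further 5 days at 28 °C. MFC is the lowest concentration with no visible growth, taken as 99.5% killing of the original inoculum.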

Bacillus cereus [2] = assay: Antibacterial activity against Bacillus cereus clinical isolate after 24 hrs by micro dilution method; format: functional
How it was run: (§2)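 Microdilution MIC in 96-well plates. Bacterial suspensions adjusted in sterile saline to 1.0 × 10^5 CFU/ml, giving 1.0 × 10^4 cfu per well in LB broth. Compounds tested at up to 1 mg/ml. Plates incubated 24 h. MIC taken as the lowest concentration with no visible growth under a binocular microscope. OD at 655 nm was also read against a blank and the positive control. Streptomycin and ampicillin were the positive controls.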

Escherichia coli [3] = assay: Antibacterial activity against Escherichia coli ATCC 35210 treated for 24 hrs followed by sub-cultivated for 72 hrs by micro dilution method; format: functional
How it was run: (§3)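 2 µl from each well was serially subcultured into 100 µl fresh broth per well and incubated a further 72 h. MBC is the lowest concentration with no visible growth, taken as 99.5% killing of the original inoculum. Streptomycin and ampicillin were the positive controls.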

Staphylococcus aureus [4] = assay: Antibacterial activity against Staphylococcus aureus ATCC 6538 after 24 hrs by micro dilution method; format: functional; conditions: ATCC 6538, 24 h; how it was run: as §2
Penicillium ochrochloron [5] = assay: Antifungal activity against Penicillium ochrochloron ATCC 9112 treated for 72 hrs followed by sub-cultivated for 5 days by serial dilution method; format: functional; how it was run: as §1
Escherichia coli [6] = assay: Antibacterial activity against Escherichia coli ATCC 35210 after 24 hrs by micro dilution method; format: functional; conditions: ATCC 35210, 24 h; how it was run: as §2
Talaromyces funiculosus [7] = assay: Antifungal activity against Penicillium funiculosum ATCC 36839 after 72 hrs by serial dilution method; format: functional; conditions: ATCC 36839, 72 h
How it was run: (§4)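 Modified microdilution MIC. Spores were washed from malt agar cultures with sterile 0.85% saline containing 0.1% Tween 80 and adjusted to about 1.0 × 10^5 per 100 µl well in malt broth. Compounds were dissolved in DMSO (1 mg/ml). Plates incubated 72 h at 28 °C. MIC is the lowest concentration with no visible growth under a binocular microscope. Bifonazole and ketoconazole were the references.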

Trichoderma viride [8] = assay: Antifungal activity against Trichoderma viride IAM 5061 after 72 hrs by serial dilution method; format: functional; conditions: IAM 5061, 72 h; how it was run: as §4
Enterobacter cloacae [9] = assay: Antibacterial activity against Enterobacter cloacae human isolate after 24 hrs by micro dilution method; format: functional; how it was run: as §2
Aspergillus flavus [10] = assay: Antifungal activity against Aspergillus flavus ATCC 9643 after 72 hrs by serial dilution method; format: functional; conditions: ATCC 9643, 72 h; how it was run: as §4
Aspergillus niger [11] = assay: Antifungal activity against Aspergillus niger ATCC 6275 treated for 72 hrs followed by sub-cultivated for 5 days by serial dilution method; format: functional; how it was run: as §1
Aspergillus niger [12] = assay: Antifungal activity against Aspergillus niger ATCC 6275 after 72 hrs by serial dilution method; format: functional; conditions: ATCC 6275, 72 h; how it was run: as §4
Aspergillus flavus [13] = assay: Antifungal activity against Aspergillus flavus ATCC 9643 treated for 72 hrs followed by sub-cultivated for 5 days by serial dilution method; format: functional; how it was run: as §1
Aspergillus fumigatus [14] = assay: Antifungal activity against Aspergillus fumigatus human isolate after 72 hrs by serial dilution method; format: functional; how it was run: as §4
Talaromyces funiculosus [15] = assay: Antifungal activity against Penicillium funiculosum ATCC 36839 treated for 72 hrs followed by sub-cultivated for 5 days by serial dilution method; format: functional; how it was run: as §1
Fulvia fulva [16] = assay: Antifungal activity against Fulvia fulva treated for 72 hrs followed by sub-cultivated for 5 days by serial dilution method; format: functional; how it was run: as §1
Penicillium ochrochloron [17] = assay: Antifungal activity against Penicillium ochrochloron ATCC 9112 after 72 hrs by serial dilution method; format: functional; conditions: ATCC 9112, 72 h; how it was run: as §4
Bacillus cereus [18] = assay: Antibacterial activity against Bacillus cereus clinical isolate treated for 24 hrs followed by sub-cultivated for 72 hrs by micro dilution method; format: functional; how it was run: as §3
Aspergillus versicolor [19] = assay: Antifungal activity against Aspergillus versicolor ATCC 11730 after 72 hrs by serial dilution method; format: functional; conditions: ATCC 11730, 72 h; how it was run: as §4
Micrococcus flavus [20] = assay: Antibacterial activity against Micrococcus flavus ATCC 10240 after 24 hrs by micro dilution method; format: functional; conditions: ATCC 10240, 24 h; how it was run: as §2
Staphylococcus aureus [21] = assay: Antibacterial activity against Staphylococcus aureus ATCC 6538 treated for 24 hrs followed by sub-cultivated for 72 hrs by micro dilution method; format: functional; how it was run: as §3
Micrococcus flavus [22] = assay: Antibacterial activity against Micrococcus flavus ATCC 10240 treated for 24 hrs followed by sub-cultivated for 72 hrs by micro dilution method; format: functional; how it was run: as §3
Aspergillus fumigatus [23] = assay: Antifungal activity against Aspergillus fumigatus human isolate treated for 72 hrs followed by sub-cultivated for 5 days by serial dilution method; format: functional; how it was run: as §1
Pseudomonas aeruginosa [24] = assay: Antibacterial activity against Pseudomonas aeruginosa ATCC 27853 after 24 hrs by micro dilution method; format: functional; conditions: ATCC 27853, 24 h; how it was run: as §2
Enterobacter cloacae [25] = assay: Antibacterial activity against Enterobacter cloacae human isolate treated for 24 hrs followed by sub-cultivated for 72 hrs by micro dilution method; format: functional; how it was run: as §3
Fulvia fulva [26] = assay: Antifungal activity against Fulvia fulva after 72 hrs by serial dilution method; format: functional; how it was run: as §4
Listeria monocytogenes [27] = assay: Antibacterial activity against Listeria monocytogenes NCTC 7973 after 24 hrs by micro dilution method; format: functional; conditions: NCTC 7973, 24 h; how it was run: as §2
Salmonella typhimurium [28] = assay: Antibacterial activity against Salmonella Typhimurium ATCC 13311 after 24 hrs by micro dilution method; format: functional, Salmonella enterica subsp. enterica serovar Typhimurium; conditions: Salmonella enterica, ATCC 13311, 24 h; how it was run: as §2
Listeria monocytogenes [29] = assay: Antibacterial activity against Listeria monocytogenes NCTC 7973 treated for 24 hrs followed by sub-cultivated for 72 hrs by micro dilution method; format: functional; how it was run: as §3
Pseudomonas aeruginosa [30] = assay: Antibacterial activity against Pseudomonas aeruginosa ATCC 27853 treated for 24 hrs followed by sub-cultivated for 72 hrs by micro dilution method; format: functional; how it was run: as §3
Salmonella typhimurium [31] = assay: Antibacterial activity against Salmonella Typhimurium ATCC 13311 treated for 24 hrs followed by sub-cultivated for 72 hrs by micro dilution method; format: functional, Salmonella enterica subsp. enterica serovar Typhimurium; conditions: Salmonella enterica; how it was run: as §3
Aspergillus versicolor [32] = assay: Antifungal activity against Aspergillus versicolor ATCC 11730 treated for 72 hrs followed by sub-cultivated for 5 days by serial dilution method; format: functional; how it was run: as §1

| Structure (SMILES) | MFC (Trichoderma viride [1]) [µM] | MIC (Bacillus cereus [2]) [µM] | MBC (Escherichia coli [3]) [µM] | MIC (Staphylococcus aureus [4]) [µM] | MFC (Penicillium ochrochloron [5]) [µM] | MIC (Escherichia coli [6]) [µM] | MIC (Talaromyces funiculosus [7]) [µM] | MIC (Trichoderma viride [8]) [µM] | MIC (Enterobacter cloacae [9]) [µM] | MIC (Aspergillus flavus [10]) [µM] | MFC (Aspergillus niger [11]) [µM] | MIC (Aspergillus niger [12]) [µM] | MFC (Aspergillus flavus [13]) [µM] | MIC (Aspergillus fumigatus [14]) [µM] | MFC (Talaromyces funiculosus [15]) [µM] | MFC (Fulvia fulva [16]) [µM] | MIC (Penicillium ochrochloron [17]) [µM] | MBC (Bacillus cereus [18]) [µM] | MIC (Aspergillus versicolor [19]) [µM] | MIC (Micrococcus flavus [20]) [µM] | also measured |
| --- | --- | --- | --- | --- | --- | --- | --- | --- | --- | --- | --- | --- | --- | --- | --- | --- | --- | --- | --- | --- | --- |
| COc1cc(Cc2n[nH]c(=S)n2C)c(S(=O)(=O)N(C)C)cc1OC | 140 (≈ 52.1 µg/mL) | 270 (≈ 101 µg/mL) | 540 (≈ 201 µg/mL) | 270 (≈ 101 µg/mL) | 270 (≈ 101 µg/mL) | 540 (≈ 201 µg/mL) | 140 (≈ 52.1 µg/mL) | 70 (≈ 26.1 µg/mL) | 270 (≈ 101 µg/mL) | 70 (≈ 26.1 µg/mL) | 140 (≈ 52.1 µg/mL) | 70 (≈ 26.1 µg/mL) | 140 (≈ 52.1 µg/mL) | 140 (≈ 52.1 µg/mL) | 270 (≈ 101 µg/mL) | 140 (≈ 52.1 µg/mL) | 140 (≈ 52.1 µg/mL) | 540 (≈ 201 µg/mL) | 140 (≈ 52.1 µg/mL) | 270 (≈ 101 µg/mL) | MBC (Staphylococcus aureus [21]): 540 µM (≈ 201 µg/mL); MBC (Micrococcus flavus [22]): 540 µM (≈ 201 µg/mL); MFC (Aspergillus fumigatus [23]): 270 µM (≈ 101 µg/mL); MIC (Pseudomonas aeruginosa [24]): 540 µM (≈ 201 µg/mL); MBC (Enterobacter cloacae [25]): 270 µM (≈ 101 µg/mL); MIC (Fulvia fulva [26]): 70 µM (≈ 26.1 µg/mL); MIC (Listeria monocytogenes [27]): 270 µM (≈ 101 µg/mL); MIC (Salmonella typhimurium [28]): 270 µM (≈ 101 µg/mL); MBC (Listeria monocytogenes [29]): 270 µM (≈ 101 µg/mL); MBC (Pseudomonas aeruginosa [30]): 540 µM (≈ 201 µg/mL); MBC (Salmonella typhimurium [31]): 270 µM (≈ 101 µg/mL); MFC (Aspergillus versicolor [32]): 270 µM (≈ 101 µg/mL) |
| CCn1c(Cc2cc(OC)c(OC)cc2S(=O)(=O)N(C)C)n[nH]c1=S | 130 (≈ 50.2 µg/mL) | 520 (≈ 201 µg/mL) | 520 (≈ 201 µg/mL) | 260 (≈ 100 µg/mL) | 260 (≈ 100 µg/mL) | 260 (≈ 100 µg/mL) | 130 (≈ 50.2 µg/mL) | 70 (≈ 27.1 µg/mL) | 260 (≈ 100 µg/mL) | 70 (≈ 27.1 µg/mL) | 130 (≈ 50.2 µg/mL) | 70 (≈ 27.1 µg/mL) | 260 (≈ 100 µg/mL) | 130 (≈ 50.2 µg/mL) | 260 (≈ 100 µg/mL) | 70 (≈ 27.1 µg/mL) | 130 (≈ 50.2 µg/mL) | 520 (≈ 201 µg/mL) | 130 (≈ 50.2 µg/mL) | 260 (≈ 100 µg/mL) | MBC (Staphylococcus aureus [21]): 520 µM (≈ 201 µg/mL); MBC (Micrococcus flavus [22]): 520 µM (≈ 201 µg/mL); MFC (Aspergillus fumigatus [23]): 260 µM (≈ 100 µg/mL); MIC (Pseudomonas aeruginosa [24]): 260 µM (≈ 100 µg/mL); MBC (Enterobacter cloacae [25]): 520 µM (≈ 201 µg/mL); MIC (Fulvia fulva [26]): 70 µM (≈ 27.1 µg/mL); MIC (Listeria monocytogenes [27]): 260 µM (≈ 100 µg/mL); MIC (Salmonella typhimurium [28]): 260 µM (≈ 100 µg/mL); MBC (Listeria monocytogenes [29]): 520 µM (≈ 201 µg/mL); MBC (Pseudomonas aeruginosa [30]): 260 µM (≈ 100 µg/mL); MBC (Salmonella typhimurium [31]): 260 µM (≈ 100 µg/mL); MFC (Aspergillus versicolor [32]): 260 µM (≈ 100 µg/mL) |
